The text below walks through data of ChEMBL document CHEMBL4014339, “Discovery of 1,4-Benzodiazepine-2,5-dione (BZD) Derivatives as Dual Nucleotide Binding Oligomerization Domain Containing 1/2 (NOD1/NOD2) Antagonists Sensitizing Paclitaxel (PTX) To Suppress Lewis Lung Carcinoma (LLC) Growth in Vivo” (J Med Chem, 2017).

The target in the first test is T1, Nucleotide-binding oligomerization domain-containing protein 1 (Homo sapiens) (UniProt Q9Y239).
T1 sequence (whole entry): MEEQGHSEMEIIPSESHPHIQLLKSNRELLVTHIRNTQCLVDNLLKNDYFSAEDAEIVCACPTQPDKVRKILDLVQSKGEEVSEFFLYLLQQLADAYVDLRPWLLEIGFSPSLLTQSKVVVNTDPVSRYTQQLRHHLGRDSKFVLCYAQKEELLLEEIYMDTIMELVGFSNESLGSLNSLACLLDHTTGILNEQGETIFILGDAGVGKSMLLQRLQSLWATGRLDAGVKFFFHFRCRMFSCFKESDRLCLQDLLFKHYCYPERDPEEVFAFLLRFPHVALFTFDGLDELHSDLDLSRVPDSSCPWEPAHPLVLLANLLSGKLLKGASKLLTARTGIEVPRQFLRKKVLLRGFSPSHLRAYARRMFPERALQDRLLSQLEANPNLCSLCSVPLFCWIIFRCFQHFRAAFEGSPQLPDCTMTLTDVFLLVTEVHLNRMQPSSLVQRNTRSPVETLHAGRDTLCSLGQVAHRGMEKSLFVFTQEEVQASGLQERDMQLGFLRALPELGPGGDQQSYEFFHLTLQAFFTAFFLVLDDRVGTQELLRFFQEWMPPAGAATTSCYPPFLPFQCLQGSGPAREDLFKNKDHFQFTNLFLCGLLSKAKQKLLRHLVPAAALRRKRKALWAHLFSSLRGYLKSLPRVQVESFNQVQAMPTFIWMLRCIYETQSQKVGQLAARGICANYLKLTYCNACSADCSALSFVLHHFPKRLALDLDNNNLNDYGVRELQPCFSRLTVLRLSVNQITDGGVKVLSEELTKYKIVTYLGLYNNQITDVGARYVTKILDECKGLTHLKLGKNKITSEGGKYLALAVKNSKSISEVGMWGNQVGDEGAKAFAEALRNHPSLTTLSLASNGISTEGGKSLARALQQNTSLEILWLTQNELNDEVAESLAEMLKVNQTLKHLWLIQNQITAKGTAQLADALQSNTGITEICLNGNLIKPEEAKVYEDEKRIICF
As to the kind of experiment: Antagonist activity at human NOD1 expressed in HEK-Blue cells assessed as inhibition of C12-iE-DAP-stimulated cell activation at 10 uM preincubated for 3 hrs followed by C12-iE-DAP addition measured after 20 hrs by SEAP reporter gene assay. It is filed as cell-based. An outline of the steps:
(§1)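 HEK-Blue hNOD1 or hNOD2 cells preincubated with compound 3 h, then stimulated 20 h with C12-iE-DAP 50 ng/mL (NOD1) or MDP 100 ng/mL (NOD2); SEAP in supernatant quantified. Primary screen at 10 μM, hits repeated in triplicate; IC50 from dose-response, mean ± SD (n = 3), only for compounds reaching ≥50% inhibition at the screening concentration.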
(A reporter such as luciferase makes a cellular process visible.)
In general, inhibition refers to the relative decrease from the control value, in per cent. Consider `COC(=O)CC[C@H]1NC(=O)c2cc(Oc3cccc4ccccc34)c(NC(=O)/C=C\c3ccc(F)cc3Cl)cc2NC1=O`, for which the inhibition is 37.9%.
As to `COC(=O)CC[C@H]1NC(=O)c2cc(OC)c(NC(=O)c3ccc4ccccc4c3)cc2NC1=O`, the inhibition is 66.4%.
With `COC(=O)CC[C@H]1NC(=O)c2cc(N3CCOCC3)c(NC(=O)C3CC3)cc2NC1=O`, the inhibition turned out to be 6.82%.
Same read-out and setting: then `CCCCCCCCCCCCCCCCCCNC(=O)CC[C@H]1NC(=O)c2cc(Oc3cccc(N(C)C)c3)c(NC(=O)COCc3ccccc3)cc2NC1=O`, with 18.5%; and `COC(=O)CC[C@H]1NC(=O)c2cc(Oc3ccccc3)c(NC(=O)Nc3ccc(F)cc3)cc2NC1=O`, with -9.85%; and `O=C(O)CC[C@H]1NC(=O)c2cc(Oc3cccc4ccccc34)c(NC(=O)/C=C\c3ccc(F)cc3Cl)cc2NC1=O`, with 3.86%.
For `CCCCCCCCCN1C(=O)[C@@H](CCC(=O)N[C@@H](C)C(N)=O)N(C)C(=O)c2ccc(Cl)cc21`, the inhibition is 17%.
Same read-out and setting: as for `COC(=O)CC[C@H]1NC(=O)c2cc(Cl)ccc2NC1=O`, the figure is 38%.
Regarding `CCCCCCCCCCCCNCC(=O)Nc1cc2c(cc1Oc1cccc(N(C)C)c1)C(=O)N[C@H](CCC(=O)OC)C(=O)N2`, the inhibition stood at 7.37%.
For the compound `CCCCCCCCCN1C(=O)[C@@H](CCC(=O)NCc2cccnc2)N(C)C(=O)c2ccc(Cl)cc21`, the inhibition is 54.8%.
As to `CCCCCCCCCN1C(=O)[C@@H](CCC(N)=O)N(C)C(=O)c2ccc(Cl)cc21`, the inhibition was 22%.
Still for that read-out and setting: as for `NC(=O)CC[C@H]1NC(=O)c2cc(Oc3cccc4ccccc34)c(NC(=O)C3CC3)cc2NC1=O`, the figure is 41.6%.
Consider `CCCCCCCCCN1C(=O)[C@@H](CCC(=O)OC)N(C)C(=O)c2ccc(Cl)cc21`, for which the inhibition came out at 31.3%.
Same read-out and setting: then `COC(=O)CCC1NC(=O)c2cc(Cl)ccc2N(CC2CC2)C1=O` (stereo unspecified), with -3.06%; and `COC(=O)CC[C@H]1NC(=O)c2cc(Oc3cccc4ccccc34)c(NC(=O)C3CC3)cc2NC1=O`, with 6.34%.
As to `CCCCN(CCCC)c1cc2c(cc1NC(C)=O)NC(=O)[C@@H](CCC(=O)OC)NC2=O`, the inhibition is -6.29%.
Still for that read-out and setting: as for `C=CC(=O)Nc1cc2c(cc1Oc1cccc(N(C)C)c1)C(=O)N[C@H](CCC(=O)OC)C(=O)N2`, the figure is 82.1%; as for `CCCCCCCCCCCCNC(=O)CC[C@H]1NC(=O)c2cc(N3CCOCC3)c(NC(=O)C3CC3)cc2NC1=O`, -0.69%; as for `CCCCCCCCCCN1C(=O)C(CCC(=O)OC)NC(=O)c2cc(Cl)ccc21` (stereo unspecified), 2.54%.
The same measure, in the same setting: as for `O=C(CC[C@H]1NC(=O)c2cc(N3CCOCC3)c(NC(=O)C3CC3)cc2NC1=O)NC1CCCc2ccccc21` (stereo partly specified), the figure is 22.6%; as for `COC(=O)CC[C@H]1NC(=O)c2cc(Oc3ccc(C)c(C)c3)c(NC(=O)C3CC3)cc2NC1=O`, -9.9%; as for `CCN(CC)C(=O)CC[C@@H]1C(=O)N(CC2CC2)c2cc(Cl)ccc2C(=O)N1C`, -8.85%.
As for `CCCCN(CCCC)c1cc2c(cc1NC(=O)/C=C/c1ccc(F)cc1Cl)NC(=O)[C@@H](CCC(=O)OC)NC2=O`, the inhibition is 76.5%.

The next test deals with T1, Nucleotide-binding oligomerization domain-containing protein 1 (Homo sapiens). As to the kind of experiment: Antagonist activity at human NOD1 expressed in HEK-blue cells assessed as inhibition of C12-iE-DAP-stimulated cell activation at 5 uM preincubated for 3 hrs followed by C12-iE-DAP addition measured after 20 hrs by SEAP reporter gene assay. It is filed as cell-based.
For `CCCCCCCCCCCCCCCCCCNC(=O)CC[C@H]1NC(=O)c2cc(Oc3cccc(N(C)C)c3)c(NC(=O)COCc3ccccc3)cc2NC1=O`, the inhibition stood at 12.7%.

For the next test, the target named is Nucleotide-binding oligomerization domain-containing protein 2 (Homo sapiens, UniProt Q9HC29). As to the kind of experiment: Antagonist activity at human NOD2 expressed in HEK-Blue cells assessed as inhibition of MDP-stimulated cell activation at 10 uM preincubated for 3 hrs followed by MDP addition measured after 20 hrs by SEAP reporter gene assay. It is filed as cell-based. A digest of the protocol: as §1
Chain of Nucleotide-binding oligomerization domain-containing protein 2 (Q9HC29 whole entry, the tested form may be a part): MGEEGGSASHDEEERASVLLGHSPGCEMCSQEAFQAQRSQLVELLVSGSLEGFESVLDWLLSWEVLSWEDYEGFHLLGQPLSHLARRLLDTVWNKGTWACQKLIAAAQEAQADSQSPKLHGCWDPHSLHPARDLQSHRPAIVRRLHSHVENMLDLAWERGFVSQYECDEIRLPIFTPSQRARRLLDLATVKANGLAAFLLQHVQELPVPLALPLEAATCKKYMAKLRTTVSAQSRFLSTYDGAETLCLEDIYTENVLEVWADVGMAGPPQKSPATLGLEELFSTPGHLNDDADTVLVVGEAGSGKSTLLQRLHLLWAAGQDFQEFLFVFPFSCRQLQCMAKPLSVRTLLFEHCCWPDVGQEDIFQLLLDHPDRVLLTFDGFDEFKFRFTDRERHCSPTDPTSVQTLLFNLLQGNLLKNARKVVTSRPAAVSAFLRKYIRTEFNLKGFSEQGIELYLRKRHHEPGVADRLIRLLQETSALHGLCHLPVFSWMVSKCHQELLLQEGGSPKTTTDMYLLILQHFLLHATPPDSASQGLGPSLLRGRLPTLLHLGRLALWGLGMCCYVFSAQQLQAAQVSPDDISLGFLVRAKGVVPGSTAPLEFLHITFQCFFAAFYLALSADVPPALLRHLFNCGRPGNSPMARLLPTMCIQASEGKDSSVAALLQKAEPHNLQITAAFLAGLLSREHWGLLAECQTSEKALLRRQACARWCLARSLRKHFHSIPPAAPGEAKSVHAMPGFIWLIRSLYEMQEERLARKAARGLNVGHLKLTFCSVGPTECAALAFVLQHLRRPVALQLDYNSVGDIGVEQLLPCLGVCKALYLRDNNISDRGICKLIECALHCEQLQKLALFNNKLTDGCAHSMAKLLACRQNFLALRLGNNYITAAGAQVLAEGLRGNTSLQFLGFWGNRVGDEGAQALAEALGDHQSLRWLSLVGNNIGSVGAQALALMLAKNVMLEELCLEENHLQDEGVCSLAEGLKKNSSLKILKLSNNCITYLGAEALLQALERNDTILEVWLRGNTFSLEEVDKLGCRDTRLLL
For the compound `COC(=O)CC[C@H]1NC(=O)c2cc(Oc3cccc4ccccc34)c(NC(=O)/C=C\c3ccc(F)cc3Cl)cc2NC1=O`, the inhibition came out at 34.2%.
For `COC(=O)CC[C@H]1NC(=O)c2cc(OC)c(NC(=O)c3ccc4ccccc4c3)cc2NC1=O`, the inhibition stood at 76.6%.
As to `COC(=O)CC[C@H]1NC(=O)c2cc(N3CCOCC3)c(NC(=O)C3CC3)cc2NC1=O`, the inhibition was 27%.
On the same count and under the same terms, then `COC(=O)CC[C@H]1NC(=O)c2cc(Oc3ccccc3)c(NC(=O)Nc3ccc(F)cc3)cc2NC1=O`, with 0.22%; and `O=C(O)CC[C@H]1NC(=O)c2cc(Oc3cccc4ccccc34)c(NC(=O)/C=C\c3ccc(F)cc3Cl)cc2NC1=O`, with 7.76%; and `CCCCCCCCCN1C(=O)[C@@H](CCC(=O)N[C@@H](C)C(N)=O)N(C)C(=O)c2ccc(Cl)cc21`, with 27.7%.
Regarding `COC(=O)CC[C@H]1NC(=O)c2cc(Cl)ccc2NC1=O`, the inhibition was determined as 28.9%.
As to `CCCCCCCCCCCCNCC(=O)Nc1cc2c(cc1Oc1cccc(N(C)C)c1)C(=O)N[C@H](CCC(=O)OC)C(=O)N2`, the inhibition is -3.92%.
The same measure, in the same setting: then `CCCCCCCCCN1C(=O)[C@@H](CCC(=O)NCc2cccnc2)N(C)C(=O)c2ccc(Cl)cc21`, with 30.9%.
Regarding `CCCCCCCCCN1C(=O)[C@@H](CCC(N)=O)N(C)C(=O)c2ccc(Cl)cc21`, the inhibition turned out to be 29.5%.
Consider `NC(=O)CC[C@H]1NC(=O)c2cc(Oc3cccc4ccccc34)c(NC(=O)C3CC3)cc2NC1=O`, for which the inhibition is 28.7%.
`CCCCCCCCCN1C(=O)[C@@H](CCC(=O)OC)N(C)C(=O)c2ccc(Cl)cc21`: the inhibition was 34.1%.
`COC(=O)CCC1NC(=O)c2cc(Cl)ccc2N(CC2CC2)C1=O` (stereo unspecified): the inhibition is -2.7%.
For `COC(=O)CC[C@H]1NC(=O)c2cc(Oc3cccc4ccccc34)c(NC(=O)C3CC3)cc2NC1=O`, the inhibition was -0.3%.
In the case of `CCCCN(CCCC)c1cc2c(cc1NC(C)=O)NC(=O)[C@@H](CCC(=O)OC)NC2=O`, the inhibition was -7.93%.
Consider `C=CC(=O)Nc1cc2c(cc1Oc1cccc(N(C)C)c1)C(=O)N[C@H](CCC(=O)OC)C(=O)N2`, for which the inhibition came to 91.9%.
For the compound `CCCCCCCCCCCCNC(=O)CC[C@H]1NC(=O)c2cc(N3CCOCC3)c(NC(=O)C3CC3)cc2NC1=O`, the inhibition was 7.9%.
As for `CCCCCCCCCCN1C(=O)C(CCC(=O)OC)NC(=O)c2cc(Cl)ccc21` (stereo unspecified), the inhibition was -2.7%.
Still for that read-out and setting: then `O=C(CC[C@H]1NC(=O)c2cc(N3CCOCC3)c(NC(=O)C3CC3)cc2NC1=O)NC1CCCc2ccccc21` (stereo partly specified), with 27.1%.
Consider `COC(=O)CC[C@H]1NC(=O)c2cc(Oc3ccc(C)c(C)c3)c(NC(=O)C3CC3)cc2NC1=O`, for which the inhibition was -4.24%.
In the case of `CCN(CC)C(=O)CC[C@@H]1C(=O)N(CC2CC2)c2cc(Cl)ccc2C(=O)N1C`, the inhibition was determined as 1.38%.
In the case of `CCCCN(CCCC)c1cc2c(cc1NC(=O)/C=C/c1ccc(F)cc1Cl)NC(=O)[C@@H](CCC(=O)OC)NC2=O`, the inhibition is 60.8%.
